Source: PubChem BioAssay (The Scripps Research Institute Molecular Screening Center)
Rows were chosen to be rich in hits. Some 2.9% of all compounds tested hit in one or more screens of this group.
HTR1A agonist = agonists of human 5-HT1a serotonin receptor. CHO 5-HT1a Ga15 NFAT-bla reporter, FRET ratio; 0% basal, 100% maximal reference agonist. activation, % at 10 µM. 0.56% of 65,000 active. AID 567;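 active = activation above the screen-wide mean activation plus 3 SD, cut at about 19% in these data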
5HT1E antag = antagonists of human 5-HT1E serotonin receptor; CHO 5-HT1E Ga15 NFAT-bla reporter, FRET, antagonist; inhibition, % at 6 µM; 0.99% of 65,000 active; AID 571;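 active = inhibition above a set limit, the mean inhibition across every tested compound plus 3 SD, cut at about 29% in these data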;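 also: signal is the 460 over 535 nm emission ratio of beta-lactamase substrate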
5HT1a antag = antagonists of human 5-HT1a serotonin receptor. P08908. CHO 5-HT1a Ga15 NFAT-bla reporter, antagonist mode. inhibition, % at 10 µM. 0.68% of 62,000 active. AID 612;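 active = inhibition above the mean of all tested compounds plus 3 SD, cut at about 43% in these data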;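 also: receptor stimulated by 5-CT agonist at 100 nM near EC80; beta-lactamase reporter measured by ratiometric fluorescence of a cleavable substrate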
HTR1E agonist = activates the human 5-HT1E serotonin receptor | CHO 5-HT1E Ga15 NFAT-bla reporter, FRET; 0% DMSO wells, 100% control agonist wells | activation, % at 6 µM | P28566 | 0.69% of 65,000 active | AID 574;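 active = activation above a set limit, the screen-wide mean activation plus 3 SD, cut at about 8.5% in these data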
S1P1 ag pot = S1P1 (human) agonism or agonism potentiation; P21453; S1P1 CRE-bla cells, forskolin, beta-lactamase FRET, potentiator mode; S1P1 agonist co-added at EC20, 2 nM; 100% = saturating reference agonist, 0% = basal; activation, % at 9.5 µM; 0.57% of 56,000 active; AID 449;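 active = activation above a cutoff set at the mean activation of all tested compounds plus 3 SD, cut at about 54% in these data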;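 also: forskolin at 4 µM as EC80 and the EC20 agonist is SEW2871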
S1P3 agonist = S1P3 (human) receptor agonism; AID 373; activation, % at 4.5 µM; S1P3 NFAT-BLA reporter cells, FRET ratio; relative to 1 µM S1P, basal subtracted; Q99500; 0.1% of 60,000 active;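 active = activation above the screen-wide mean plus 3 SD, cut at about 4.5% in these data, passing the limit was not always enough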
Target sequence (Q99500 whole entry, looked up): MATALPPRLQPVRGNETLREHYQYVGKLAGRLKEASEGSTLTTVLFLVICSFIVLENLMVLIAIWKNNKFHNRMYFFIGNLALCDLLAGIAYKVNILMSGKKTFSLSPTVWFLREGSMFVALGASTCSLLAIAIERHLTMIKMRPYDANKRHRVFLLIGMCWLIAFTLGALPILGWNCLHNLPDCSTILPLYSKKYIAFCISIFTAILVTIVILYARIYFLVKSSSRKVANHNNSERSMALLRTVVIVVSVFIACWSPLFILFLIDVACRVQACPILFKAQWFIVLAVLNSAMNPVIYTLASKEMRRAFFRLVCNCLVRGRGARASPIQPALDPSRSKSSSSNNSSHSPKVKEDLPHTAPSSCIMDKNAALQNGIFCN
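Material: Human S1P3 NFAT-BLA reporter CHO cells | Incubation: Overnight plating, 4 h compound 37 °C, 2 h substrate RT | Signal: FRET β-lactamase substrate fluorescence, excitation 405 nm, 460/535 nm emission ratio, background-subtracted | Compound: 4.5 µM final, single dose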
Large screens that a line does not name were inactive.

CCSc1cnc(-c2ccccc2)n1CC	none (no result: S1P1 ag pot, S1P3 agonist)
N#CC1=C(N)SC(N)=C(C#N)C1CCC1CCCCC1	none
OC(c1cccc(OCc2ccccc2)c1)c1nnc(-c2ccccc2)o1 (stereo not drawn)	S1P1 ag pot 111.4
COc1cccc(OCCOCCNCCO)c1	HTR1A agonist 42
CCOC(=O)N1CCC(NC(=O)c2cc3c(-c4ccccc4F)nn(C)c3s2)CC1	none
CCN1C(=O)c2cccc3c(NS(=O)(=O)c4ccc(NC(C)=O)cc4)ccc1c23	none
Cc1ccccc1OCc1nc(-c2ccc(NC(=O)c3ccco3)cc2)no1	none (no result: S1P1 ag pot, S1P3 agonist)
CCN(C(=O)c1cc2cc3ccc(C)cc3nc2o1)c1ccc(OC)cc1	5HT1a antag 46
Cc1nn2c(=O)nc3sc4c(c3c2[nH]c1=O)CCCC4	none (no result: S1P1 ag pot)
COc1cccc(OC)c1C(=O)n1nc(C)cc1C	none
Oc1ccc(-c2nnc(SCC3CCCCC3)o2)cc1	S1P1 ag pot 113
CCOc1cccc2cc(-c3nnc(-c4ccccc4)o3)c(=O)oc12	none
COC(=O)c1ccccc1NC(=O)Cn1c(-c2nonc2N)nc2ccccc21	5HT1E antag 80.7, 5HT1a antag 74.0
CCOC(=O)N1CCC(NC(=O)c2cc3c(-c4ccc(OC)c(OC)c4)nn(C)c3s2)CC1	5HT1E antag 29
CCOC(=O)Nc1ccc2c(c1)N(C(=O)CCN1CCOCC1)c1ccccc1S2=O (stereo not drawn)	5HT1a antag 52
COc1ccc(-c2cc(C(=O)N3CCN(C(c4ccccc4)c4ccccc4)CC3)no2)cc1	5HT1a antag 44.0
CCOc1ccc(-c2noc(-c3cccnc3)n2)cc1OC	S1P1 ag pot 114
CCCN(C(=O)c1cccs1)c1nnc(-c2ccncc2)s1	S1P1 ag pot 101
O=c1c2ccccc2nc(N2CCN(c3ccccc3)CC2)n1Cc1ccccc1	5HT1a antag 46.8
O=C(NCCOc1nc(N2CCCCC2)nc(N2CCOCC2)n1)Nc1ccccc1	none (no result: S1P1 ag pot)
O=C(NCc1ccco1)c1cccc2ccccc12	none
CCCC(=O)Nc1nn(C)c2nc3c(C)cccc3cc12	none
Cc1ccc(CNC(=O)CCS(=O)(=O)c2cccc3nonc23)cc1	none (no result: S1P1 ag pot, S1P3 agonist)
CN(C)Cc1cc(C(C)(C)c2cc(CN(C)C)c(O)c(CN(C)C)c2)cc(CN(C)C)c1O	HTR1A agonist 75
CCc1nn(C(C)C(=O)N2CCN(Cc3ccccc3)CC2)c(=O)c2cc3occc3n12 (stereo not drawn)	HTR1E agonist 16
Cc1cccc2cc(C#N)c(SCC(=O)N3CC(=O)Nc4ccccc43)nc12	5HT1E antag 45.0
CCOC(=O)C1CCN(C(=O)Nc2ccc(Cl)cc2Cl)CC1	none (no result: S1P1 ag pot)
CCCCn1c(NC(=O)c2ccccc2)c(C#N)c2nc3ccccc3nc21	none
CCOC(=O)N1CCN(C(=O)c2ccc(Cn3c(=S)[nH]c4cc5c(cc4c3=O)OCO5)cc2)CC1	5HT1E antag 29 (no result: S1P1 ag pot, S1P3 agonist)
O=C(CSc1ncnc2c1oc1ccccc12)NCc1ccc(F)cc1	none
O=C(N1CCOCC1)N(CCN1CCOCC1)Cc1cccc(Cl)c1	none
CCOC(=O)C1CCN(C(=O)CCNC(=O)c2cc(OC)c(OC)c(OC)c2)CC1	none
Cc1cc(SCC#N)n2nc(C)c(-c3ccccc3)c2n1	5HT1E antag 57
Cc1ccccc1OCc1nc(-c2ccc(NC(=O)c3ccc4c(c3)OCO4)cc2)no1	HTR1E agonist 9.2
CCOC(=O)N1CCC(NC(=O)c2cccc3c2C(=O)N(c2ccc(OC)cc2)C3)CC1	none
COCc1c(C(=O)OCC(=O)c2c(N)n(CC(C)C)c(=O)n(C)c2=O)oc2ccccc12	none
Nc1nc(CSc2n[nH]c(-c3ccccc3)n2)nc(Nc2ccccc2)n1	5HT1E antag 30
COc1ccccc1NC(=O)Nc1nnc(C(C)C)s1	5HT1E antag 29 (no result: 5HT1a antag)
O=C(CSc1nnc(-c2ccc(O)cc2)o1)N1CCOCC1	none
CCOC(=O)C1CCCN(C(=O)Cn2nc(Cc3cccnc3)c3ccccc3c2=O)C1 (stereo not drawn)	HTR1A agonist 38
